# Tested on: B16/F1 melanoma cells
# Assay: Cytotoxicity in B16/F1 melanoma cells
# Type: cell-based, murine
# Conditions: 0.1 µM, 3 h incubation at 37 °C, MTT 5 days post treatment
# Procedure, shortened: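 B16/F1 cells at 150/well, overnight in CO2 incubator, washed with RPMI 1640, then exposed 3 h at 37 °C to 0.1 µM test compound in binding medium; controls kept in culture medium only. Washed, grown 5 days with medium changed every other day; MTT (0.5 mg/mL) 3 h at 37 °C, formazan dissolved in acidic isopropanol, A570 minus A630. Survival = treated/control absorbance × 100%.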
substance,measurement,value
"[Cys^3,4,10, D-Phe^7, Arg^11]α-MSH3–13 [(Arg^11)CCMSH]",decrease of survival percentage versus untreated control cells,15%

# Source: paper PMC4363277 (Amino acids, 2015)
